Active and inactive are the calls of the source. The rule behind the calls is not given here.

Test [1] deals with Breast carcinoma cell. The test can be described thus: Cytotoxicity against patient derived inflammatory breast cancer cell spheroids assessed as increase in spheroid dissolution at 2.5 uM incubated for 24 hrs by bright field microscopic based Spheroids MARY-X assay. Type of test: functional. In short, it runs like this:
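MARY-X spheroids (40–100 μm) grown in MEM + 10% heat-inactivated FBS, penicillin/streptomycin, 37 °C, 5% CO2. Plated at 30–50 spheroids/well and exposed in replicates to 2.5 μM or DMSO vehicle for 24 h. Brightfield imaging scored deviation from the well-circumscribed spheroid edge, graded as no, low, moderate or complete response.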

Test [2] has as its system Breast carcinoma cell. The test can be described thus: Cytotoxicity against patient derived inflammatory breast cancer cell spheroids assessed as increase in spheroid dissolution incubated for 24 hrs by propidium iodide/Acridine orange staining based dual-fluorescence viability assay. In kind it is functional. Conditions: Homo sapiens.
Test [3] relates to Breast carcinoma cell. As to the kind of experiment: Cytotoxicity against patient derived inflammatory breast cancer cell spheroids assessed as increase in spheroid dissolution incubated for 24 hrs by bright field microscopic based Spheroids MARY-X assay. In kind it is functional. Conditions: Homo sapiens. Put shortly:
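MARY-X spheroids (40–100 μm; MEM, 10% heat-inactivated FBS, antibiotics, 37 °C, 5% CO2) were seeded at 30–50/well. Treated in replicates for 24 h with nine concentrations, 0.25–2.25 μM in 0.25 μM steps made by serial dilution, or DMSO. ImageJ circularity from brightfield images gave dose-response curves, from which IC50 was fitted.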

The subject of test [4] is Breast carcinoma cell. As to the kind of experiment: Induction of apoptosis in patient derived inflammatory breast cancer cell spheroids assessed as increase in loss of well-circumscribed spheroid edge at 2.5 uM incubated for 3 hrs by bright field microscopic analysis. In kind it is functional, cell-based. Conditions: Homo sapiens. In short, it runs like this:
(§1)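 Spheroids were embedded in Matrigel plugs (Matrigel:spheroids in medium 2:1) on coverslips and set for 30 min at 37 °C. They were exposed to 2.5 μM or DMSO for 3 h, with brightfield checks of edge loss. Plugs were fixed in 4% PFA 30 min RT, permeabilized with 2% Triton X-100 15 min, and blocked with 3% goat serum 30 min. Staining used Alexa488 anti-Ki67 (1:10) and anti-cPARP (1:100), 4 °C 24 h, then Cy5 anti-rabbit (4 µg/ml), 4 °C 24 h, and DAPI mountant. ApoTome z-stack fluorescence imaging followed.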

In test [5] the test system is Breast carcinoma cell. As to the kind of experiment: Induction of apoptosis in patient derived inflammatory breast cancer cell spheroids assessed as increase in pyknotic nuclei at 2.5 uM incubated for 3 hrs by DAPI staining based fluorescence microscopic analysis. In kind it is functional. Conditions: Homo sapiens. In short, it runs like this:
as §1

The test system of test [6] is Breast carcinoma cell. As to the kind of experiment: Induction of apoptosis in patient derived inflammatory breast cancer cell spheroids assessed as localization of cleaved PARP at 2.5 uM incubated for 3 hrs by c-PARP staining based fluorescence microscopic analysis. Conditions: Homo sapiens. In kind it is functional. Put shortly: as §1
Test [7] has as its system Breast carcinoma cell. The test can be described thus: Antiproliferative activity against patient derived inflammatory breast cancer cell spheroids assessed as reduction in cell viability at 2.5 uM incubated for 3 hrs by ki-67 staining based fluorescence microscopic analysis. In kind it is functional. The conditions noted are these: Homo sapiens. In short, it runs like this:
as §1

For test [8], the system named is Breast carcinoma cell. As to the kind of experiment: Potency index, ratio of IC50 for taxol to IC50 for test compound for cytotoxicity against patient derived inflammatory breast cancer cell spheroids assessed as increase in spheroid dissolution incubated for 24 hrs by propidium iodide/Acridine orange staining based dual-fluorescence viability assay. In kind it is functional, Homo sapiens.

`CC(C)=CCC12OC(C)(C)C3CC(C=C4C(=O)c5ccc(O)cc5OC431)C2=O` (centres undefined): the outcome in the test with Breast carcinoma cell [1] (Homo sapiens) was inactive.
Turning to `CC(=O)O[C@H]1C(=O)[C@@]2(C)[C@H]([C@H](OC(=O)c3ccccc3)[C@]3(O)C[C@H](OC(=O)[C@H](O)[C@@H](NC(=O)c4ccccc4)c4ccccc4)C(C)=C1C3(C)C)[C@]1(OC(C)=O)CO[C@@H]1C[C@@H]2O` [PACLITAXEL], the IC50 – broadly, the concentration needed to halve the response being measured – with Breast carcinoma cell [2] stood at 7800 nM.
Regarding `COCCOCCOCCOc1cc(OCCOCCOCCOC)c2c(c1)OC13C(=CC4CC1C(C)(C)OC3(CC=C(C)C)C4=O)C2=O` (centres undefined), in the test on Breast carcinoma cell [1] (Homo sapiens), the outcome was Active.
Consider `COCOc1cc(O)c2c(c1)OC13C(=CC4CC1C(C)(C)OC3(CC=C(C)C)C4=O)C2=O` (centres undefined), for which the Activity in the test with Breast carcinoma cell [1] was 100%. The IC50 in the test with Breast carcinoma cell [3] worked out at 380 nM. Besides, the outcome in the test with Breast carcinoma cell [4], with Breast carcinoma cell [5], in the test with Breast carcinoma cell [6] and in the test on Breast carcinoma cell [7] was Active.
Turning to `CC(C)=CCC12OC(C)(C)C3CC(C=C4C(=O)c5c(O)cccc5OC431)C2=O` (centres undefined), the IC50 with Breast carcinoma cell [2] came to 660 nM; in the test on Breast carcinoma cell [3], 510 nM. The Activity in the test on Breast carcinoma cell [1] is 100%. The outcome with Breast carcinoma cell [4], in the test with Breast carcinoma cell [5], in the test with Breast carcinoma cell [6] and in the test with Breast carcinoma cell [7] was Active.
Turning to `CC(C)=CCC12OC(C)(C)C3CC(C=C4C(=O)c5c(F)cc(F)cc5OC431)C2=O` (centres undefined), the Activity in the test with Breast carcinoma cell [1] is 100%. The IC50 with Breast carcinoma cell [3] is 1120 nM. In addition, the result in the test on Breast carcinoma cell [4], in the test with Breast carcinoma cell [5], in the test with Breast carcinoma cell [6] and in the test with Breast carcinoma cell [7] was Active.
For `CC(C)=CCC12OC(C)(C)C3CC(C=C4C(=O)C5=C(OC431)C(=O)C=CC5=O)C2=O` (centres undefined), the outcome in the test on Breast carcinoma cell [1] (Homo sapiens) was inactive.
Still for that read-out and setting: then `CC(C)=CCC12OC(C)(C)C3CC(C=C4C(=O)c5c(O)cc(O)cc5OC431)C2=O` (centres undefined), with “inactive”; and `COCCOCCOCCOc1ccc2c(c1)OC13C(=CC4CC1C(C)(C)OC3(CC=C(C)C)C4=O)C2=O` (centres undefined), with “Active”.
Same read-out and setting: then `COc1ccc(OC)c2c1OC13C(=CC4CC1C(C)(C)OC3(CC=C(C)C)C4=O)C2=O` (centres undefined), with “inactive”; and `COCCOCCOCCOc1cccc2c1C(=O)C1=CC3CC4C(C)(C)OC(CC=C(C)C)(C3=O)C14O2` (centres undefined), with “Active”.
On the same count and under the same terms, to `COCCOCCOCCOc1cc(O)c2c(c1)OC13C(=CC4CC1C(C)(C)OC3(CC=C(C)C)C4=O)C2=O` (centres undefined) belongs “Active”.
On to `CC(C)=CCC12OC(C)(C)C3CC4(Oc5cc(F)cc(F)c5C(=O)C4=CC31)C2=O` (centres undefined), for which, in the test with Breast carcinoma cell [1], the Activity is listed as 100%. Also, the IC50 in the test on Breast carcinoma cell [3] was 890 nM.
For `CC(C)=CCC[C@]1(C)C=Cc2c(O)c3c(c(CC=C(C)C)c2O1)O[C@]12C(=C[C@@H]4C[C@H]1C(C)(C)O[C@@]2(C/C=C(/C)C(=O)O)C4=O)C3=O` [GAMBOGIC ACID], in the test with Breast carcinoma cell [2], the half-inhibitory concentration (IC50) was 420 nM. For the same molecule, in the test on Breast carcinoma cell [8], the “Ratio IC50” value came out at 20.
For `CC(C)=CCC12OC(C)(C)C3CC(C=C4C(=O)c5ccccc5OC431)C2=O` (centres undefined), in the test on Breast carcinoma cell [1], the Activity was 100%. Further, the IC50 in the test on Breast carcinoma cell [3] was 630 nM.

The record behind these values is ChEMBL document CHEMBL4340518, “Synthesis, structure-activity relationship and in vitro pharmacodynamics of A-ring modified caged xanthones in a preclinical model of inflammatory breast cancer” (Eur J Med Chem, 2019).
